# Activity calls are given as the source filed them.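 The calls were made as follows: active = calcium level giving half maximal force raised by at least 10% versus DMSO, meaning delta pCa50 at or below about -0.041; inactive = the rest.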
# Test: calcium sensitization of cardiac fiber tension, mechanism study for cardiac RTF sensitizer project, porcine papillary fibers, force transducer (AID 602231)
# Settings: Permeabilized pig cardiac fiber, Ca2+-tension pCa50 shift, at 10 µM; delta pCa50: stronger effect = higher value; maximal force change: measured here: effect on maximal fiber tension
# How it was run: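 Material: Skinned porcine cardiac papillary muscle fibers; medium: pH 7.0 buffer with Mg-ATP and EGTA; also added: free Ca2+ series, pCa 8.0–4.5; measured by: fiber tension measured by force transducer; evaluation: pCa50 shift versus DMSO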
SMILES,maximal force change,delta pCa50
CCOC(=O)c1cc2n(c1N)-c1ccccc1C2=O,2.13%,0.01 (inactive)
CCOC(=O)c1sc(N)c(C#N)c1COC(=O)CNC(=O)c1cc(OC)c(OC)c(OC)c1,3.3%,-0.039 (inactive)
Cc1cccn2c(=O)c(/C=C3\SC(=S)N(CC(C)C)C3=O)c(NCCCOC(C)C)nc12,-9.9%,-0.003 (inactive)
Cc1ccc(/C=C2\Oc3c(ccc(O)c3CN3CCN(CCO)CC3)C2=O)cc1,-0.5%,-0.027 (inactive)
